Common to all, as to format: functional
The test system of one assay is Staphylococcus aureus. Briefly: Antimicrobial activity against Staphylococcus aureus CMCC 26112 after 24 hrs by broth microdilution method. Particulars: CMCC 26112, 24 h. In short, it runs like this:
(§1)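 Broth microdilution in Mueller-Hinton broth. Compounds tested across a doubling-dilution series, with cefoperazone as the positive control. Plates incubated 24 h at 37 °C. MIC taken as the lowest concentration showing no visible bacterial growth.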

The next assay concerns Klebsiella pneumoniae. Briefly: Antimicrobial activity against Klebsiella pneumoniae CMCC 46117 after 24 hrs by broth microdilution method. Particulars: CMCC 46117, 24 h. In short, it runs like this: as §1
Another assay deals with Micrococcus luteus. As to the kind of experiment: Antimicrobial activity against Sarcina lutea CMCC 28001 after 24 hrs by broth microdilution method. Particulars: CMCC 28001, 24 h. In short, it runs like this:
as §1

Values after ≈ are worked out from the molar mass of the structure shown.

What is called MIC is the lowest concentration found to suppress growth. A low value points to greater potency. Turning to `CCCC[C@H](CC(=O)NO)C(=O)N[C@H](c1nc2cc(C(=O)Nc3ccc(OC)cc3)ccc2[nH]1)C(C)C`, the MIC against Staphylococcus aureus is 32 µg/mL (≈ 62.8 µM); with Klebsiella pneumoniae, 16 µg/mL (≈ 31.4 µM); against Micrococcus luteus, 16 µg/mL (≈ 31.4 µM).
As for `CCCC[C@H](CC(=O)NO)C(=O)N[C@H](c1nc2cc(C(=O)N3CCCCC3)ccc2[nH]1)C(C)C`, the minimum inhibitory concentration (MIC) is greater than 64 µg/mL in the assay on Staphylococcus aureus, 8 µg/mL (≈ 17 µM) against Klebsiella pneumoniae and greater than 64 µg/mL in the assay on Micrococcus luteus.
Regarding `CCCC[C@H](CC(=O)NO)C(=O)N[C@H](c1nc2cc(C(=O)NC3CCCCC3)ccc2[nH]1)C(C)C`, the MIC against Staphylococcus aureus was determined as 64 µg/mL (≈ 132 µM); in the assay with Klebsiella pneumoniae, 32 µg/mL (≈ 65.9 µM); in the assay with Micrococcus luteus, 64 µg/mL (≈ 132 µM).
For the compound `CCN1CCN(C(=O)N[C@@H](C(=O)N[C@@H]2C(=O)N3C(C(=O)O)=C(CSc4nnnn4C)CS[C@H]23)c2ccc(O)cc2)C(=O)C1=O` [CEFOPERAZONE], the minimum inhibitory concentration (MIC) in the assay on Staphylococcus aureus, in the assay on Klebsiella pneumoniae and against Micrococcus luteus was 0.25 µg/mL (≈ 0.387 µM) throughout.
For `CCCC[C@H](CC(=O)NO)C(=O)N[C@H](c1nc2cc(OC)ccc2[nH]1)C(C)C`, the MIC against Staphylococcus aureus, with Klebsiella pneumoniae and in the assay with Micrococcus luteus was 8 µg/mL (≈ 20.5 µM) each time.
As for `CCCC[C@H](CC(=O)NO)C(=O)N[C@H](c1nc2cc(C(=O)N3CCOCC3)ccc2[nH]1)C(C)C`, the minimum inhibitory concentration (MIC) against Staphylococcus aureus stood at 16 µg/mL (≈ 33.8 µM); against Klebsiella pneumoniae, 8 µg/mL (≈ 16.9 µM); in the assay with Micrococcus luteus, 16 µg/mL (≈ 33.8 µM).
As for `CCCC[C@H](CC(=O)NO)C(=O)N[C@H](c1nc2cc(C)ccc2[nH]1)C(C)C`, the minimal inhibitory concentration (MIC) is 8 µg/mL (≈ 21.4 µM) in the assay on Staphylococcus aureus, 4 µg/mL (≈ 10.7 µM) against Klebsiella pneumoniae and 8 µg/mL (≈ 21.4 µM) in the assay on Micrococcus luteus.
Take `CCCC[C@H](CC(=O)NO)C(=O)N[C@H](c1nc2ccccc2[nH]1)C(C)C`: the minimum inhibitory concentration (MIC) was 2 µg/mL (≈ 5.55 µM) with Staphylococcus aureus, 0.5 µg/mL (≈ 1.39 µM) in the assay with Klebsiella pneumoniae and 4 µg/mL (≈ 11.1 µM) in the assay with Micrococcus luteus.
